# pIC50, pKi: −log10 of the molar value.
# Assays:
# [1] = target: T1, Fatty-acid amide hydrolase 1 (Rattus norvegicus, UniProt P97612); experiment: Inhibition of rat brain FAAH assessed as inhibition of [14C]anandamide hydrolysis
# T1 sequence (P97612 whole entry): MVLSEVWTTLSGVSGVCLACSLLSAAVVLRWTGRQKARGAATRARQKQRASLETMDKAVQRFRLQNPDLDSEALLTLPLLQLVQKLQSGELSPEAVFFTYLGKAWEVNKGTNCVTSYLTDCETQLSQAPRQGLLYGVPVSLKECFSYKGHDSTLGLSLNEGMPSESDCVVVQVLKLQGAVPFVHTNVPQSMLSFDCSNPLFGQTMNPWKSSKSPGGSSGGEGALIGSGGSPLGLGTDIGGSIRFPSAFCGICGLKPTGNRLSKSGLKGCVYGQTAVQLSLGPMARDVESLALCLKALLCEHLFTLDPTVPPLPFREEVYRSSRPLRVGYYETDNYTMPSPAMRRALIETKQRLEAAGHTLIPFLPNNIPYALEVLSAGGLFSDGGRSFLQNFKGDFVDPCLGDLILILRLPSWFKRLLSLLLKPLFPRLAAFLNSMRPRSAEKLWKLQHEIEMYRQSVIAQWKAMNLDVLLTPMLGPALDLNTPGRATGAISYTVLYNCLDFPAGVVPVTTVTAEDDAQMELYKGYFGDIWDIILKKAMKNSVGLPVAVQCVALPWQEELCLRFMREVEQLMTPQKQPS
# Outline: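 Rat brain membranes incubated with [14C]anandamide (6 µM) and increasing compound concentrations in 50 mM Tris–HCl, pH 9, for 30 min at 37 °C. Mixture extracted with 2 volumes CHCl3/CH3OH (2:1). [14C]ethanolamine in the aqueous phase counted by scintillation. IC50 is the mean of n = 3 experiments.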
# Cannabinoid receptor 2 = Cannabinoid receptor 2 (Homo sapiens, UniProt P34972); experiment: Displacement of [3H]CP-55940 from human CB2 receptor expressed in HEK cells; format: cell-based, HEK293
# Outline: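 Preliminary screen at 5, 10 and 25 µM, then a complete displacement curve if binding fell by >50% at 10 µM. IC50 converted to Ki using Cheng–Prusoff. Mean of 3 separate experiments.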
# [2] = target: Cannabinoid receptor (Homo sapiens) (UniProt P34972+P21554); experiment: Selectivity for human CB1 receptor over human CB2 receptor; format: protein assay
# Cannabinoid receptor 1 [3] = target: T2, Cannabinoid receptor 1 (Homo sapiens, UniProt P21554); experiment: (§1) Displacement of [3H]CP-55940 from human CB1 receptor expressed in HEK cells; format: cell-based, HEK293
# Cannabinoid receptor 1 [4] = target: T2, Cannabinoid receptor 1; experiment: as §1; format: cell-based, HEK293; remark: listed apart in the source
# Outline: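 Membranes from HEK cells transfected with human CB1. Screen at 5, 10 and 25 µM, then full dose–response for compounds displacing >50% at 10 µM. […] Ki derived from IC50 by Cheng–Prusoff. Means of n = 3 separate experiments.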
# Chain of Cannabinoid receptor (Homo sapiens) (P21554 whole entry, looked up): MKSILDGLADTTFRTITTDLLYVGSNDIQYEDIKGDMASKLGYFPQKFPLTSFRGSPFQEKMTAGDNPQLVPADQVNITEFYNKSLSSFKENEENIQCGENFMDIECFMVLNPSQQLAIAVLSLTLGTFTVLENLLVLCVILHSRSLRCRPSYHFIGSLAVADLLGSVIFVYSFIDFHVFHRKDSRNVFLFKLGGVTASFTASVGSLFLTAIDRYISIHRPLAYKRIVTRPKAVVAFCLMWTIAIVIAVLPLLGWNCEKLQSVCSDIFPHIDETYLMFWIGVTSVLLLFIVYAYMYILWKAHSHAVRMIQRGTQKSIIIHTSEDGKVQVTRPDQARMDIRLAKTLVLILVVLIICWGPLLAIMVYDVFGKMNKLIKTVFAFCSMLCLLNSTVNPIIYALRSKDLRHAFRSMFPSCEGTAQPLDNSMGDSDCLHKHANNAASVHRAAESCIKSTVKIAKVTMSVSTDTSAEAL
# Chain of Cannabinoid receptor (Homo sapiens) (P34972 whole entry, looked up): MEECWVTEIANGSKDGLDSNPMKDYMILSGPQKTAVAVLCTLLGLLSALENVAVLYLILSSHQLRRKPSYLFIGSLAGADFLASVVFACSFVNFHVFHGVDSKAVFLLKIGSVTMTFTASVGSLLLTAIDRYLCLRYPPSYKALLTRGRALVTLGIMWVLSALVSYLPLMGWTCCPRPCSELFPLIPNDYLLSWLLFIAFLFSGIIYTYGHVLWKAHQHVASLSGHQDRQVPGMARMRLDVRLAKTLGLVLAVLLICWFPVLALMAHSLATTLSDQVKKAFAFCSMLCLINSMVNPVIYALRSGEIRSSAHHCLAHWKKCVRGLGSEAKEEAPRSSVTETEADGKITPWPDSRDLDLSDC
# T2 sequence (P21554 whole entry): as the sequence (P21554 whole entry, looked up) above
# Chain of Cannabinoid receptor 2 (P34972 whole entry): as the sequence (P34972 whole entry, looked up) above
compound,measurement,setting,value
CCCCCc1cc(O)cc(OCCCCCCCCCCC(=O)NCc2ccc(OC)c(O)c2)c1,pIC50,[1],5.00
same,pKi,Cannabinoid receptor 2,5.78
same,Ratio Ki,[2],1.3
same,pKi,Cannabinoid receptor 1 [3],5.68
CCCCCCc1c(O)cccc1OCCCCCCCCCCC(=O)NCc1ccc(OC)c(O)c1,pIC50,[1],4.30
same,pKi,Cannabinoid receptor 2,5.68
same,pKi,Cannabinoid receptor 1 [3],5.55
CCCCCc1cc(O)cc(OCCCCCCCC(=O)NC2CC2)c1,pIC50,[1],< 4.30
same,pKi,Cannabinoid receptor 2,7.41
same,Ratio Ki,[2],0.33
same,pKi,Cannabinoid receptor 1 [3],7.80
CCCCCCc1ccc(OCCCCCCCC(=O)NCCO)cc1O,pIC50,[1],4.30
same,pKi,Cannabinoid receptor 2,5.62
same,Ratio Ki,[2],0.08
same,pKi,Cannabinoid receptor 1 [3],6.72
CCCCCCc1ccc(OCCCCCCCCCCC(=O)NCCc2ccc(O)c(O)c2)cc1O,pIC50,Cannabinoid receptor 1 [4],< 5.00
same,pIC50,Cannabinoid receptor 2,< 5.00
CCCCCCc1ccc(OCCCCCCCCCCCC(=O)NC2CC2)cc1O,pIC50,Cannabinoid receptor 1 [4],< 5.00
same,pIC50,[1],< 4.30
same,pKi,Cannabinoid receptor 2,5.40
CCCCCCc1ccc(OCCCCCCCCCCC(=O)NCC2CC2)cc1O,pIC50,Cannabinoid receptor 1 [4],< 5.00
same,pIC50,[1],< 4.30
same,pKi,Cannabinoid receptor 2,5.54
CCCCCCc1c(O)cccc1OCCCCCCCC(=O)NC1CC1,pIC50,[1],4.30
same,pKi,Cannabinoid receptor 2,5.74
same,Ratio Ki,[2],0.17
same,pKi,Cannabinoid receptor 1 [3],6.51
CCCCCCc1ccc(OCCCCCCCCCCC(=O)NCc2ccc(OC)c(O)c2)cc1O,pIC50,Cannabinoid receptor 1 [4],< 5.00
same,pIC50,[1],< 4.30
same,pIC50,Cannabinoid receptor 2,< 5.00
same,Ratio Ki,[2],1.3
CCCCCCc1ccc(OCCCCCCCC(=O)NC2CC2)cc1O,pIC50,[1],< 4.30
same,pKi,Cannabinoid receptor 2,6.55
same,Ratio Ki,[2],0.2
same,pKi,Cannabinoid receptor 1 [3],7.25
CCCCCc1cc(O)cc(OCCCCCCCC(=O)NCCO)c1,pIC50,[1],< 4.30
same,pKi,Cannabinoid receptor 2,6.41
same,pKi,Cannabinoid receptor 1 [3],6.89
CCCCCc1cc(O)cc(OCCCCCCCCCCCC(=O)NCCO)c1,pIC50,[1],< 4.30
same,pKi,Cannabinoid receptor 2,7.41
same,Ratio Ki,[2],1.5
same,pKi,Cannabinoid receptor 1 [3],7.22
CCCCCc1cc(O)cc(OCCCCCCCCCCCC(=O)NC2CC2)c1,pIC50,[1],4.30
same,pKi,Cannabinoid receptor 2,6.51
same,Ratio Ki,[2],2.4
same,pKi,Cannabinoid receptor 1 [3],6.12
CCCCCCc1c(O)cccc1OCCCCCCCC(=O)NCCO,pIC50,[1],4.60
same,pKi,Cannabinoid receptor 2,5.40
same,Ratio Ki,[2],0.07
same,pKi,Cannabinoid receptor 1 [3],6.59
CCCCCCc1ccc(OCCCCCCCCCCCC(=O)NCCO)cc1O,pIC50,Cannabinoid receptor 1 [4],< 5.00
same,pIC50,[1],5.00
same,pIC50,Cannabinoid receptor 2,< 5.00
CCCCCc1cc(O)cc(OCCCCCCCCCCC(=O)NCC2CC2)c1,pIC50,[1],< 4.30
same,pKi,Cannabinoid receptor 2,7.10
same,Ratio Ki,[2],6.4
same,pKi,Cannabinoid receptor 1 [3],6.29
CCCCCc1cc(O)cc(OCCCCCCCCCCC(=O)NCCc2ccc(O)c(O)c2)c1,pIC50,Cannabinoid receptor 2,< 5.00
same,pKi,Cannabinoid receptor 1 [3],6.25

# — ChEMBL document CHEMBL1143734, “Design, synthesis, binding, and molecular modeling studies of new potent ligands of cannabinoid receptors” (Bioorg Med Chem, 2007)
